Experimental data of several laboratories.
Cell line: NCI-H226
Read-out: cell growth or viability

With `COc1ccc(C(=O)/C=C/c2cccc(Br)c2)cc1S(N)(=O)=O` the inhibition was 83% (SRB; 10 µM).
The GI50 of `COc1cc(-c2ccc(-c3ccc(C(=N)N)nc3)s2)cc(OC)c1OC` is reported as 10.8 µM (SRB).
For `CCCCC/C=C/C(=O)CCc1ccc(O)c(OC)c1`, the IC50 was 18 µM (SRB).
For `CCc1n(Cc2ccc3ccccc3n2)cc[n+]1Cc1ccc2ccccc2c1`, the TGI was 4.87 µM (SRB).
`COc1ccc(C(=O)/C=C/c2cccc(Cl)c2)cc1S(N)(=O)=O` has a GI50 of 2.8 µM (SRB; 48 h).
The TGI of `Cc1n(Cc2ccc3ccccc3n2)cc[n+]1Cc1ccc2ccccc2c1` is reported as 10.9 µM (SRB).
For `COc1ccc(C(=O)/C=C/c2cccc3ccccc23)cc1S(N)(=O)=O`, the GI50 was 3.1 µM (SRB; 48 h).
`CC(=O)O[C@H]1C(=O)[C@@]2(C)[C@H]([C@H](OC(=O)c3ccccc3)[C@]3(O)C[C@H](OC(=O)[C@H](O)[C@@H](NC(=O)c4ccccc4)c4ccccc4)C(C)=C1C3(C)C)[C@]1(OC(C)=O)CO[C@@H]1C[C@@H]2O` has an IC50 of 0.0043 µM (SRB).
The TGI of `c1ccc(-c2n(Cc3ccc4ccccc4c3)cc[n+]2Cc2ccc3ccccc3c2)cc1` is reported as 2.97 µM (SRB).
The IC50 of `COc1cc([C@@H]2c3cc4c(cc3[C@@H](O[C@@H]3O[C@@H]5CO[C@@H](C)O[C@H]5[C@H](O)[C@H]3O)[C@H]3COC(=O)[C@H]23)OCO4)cc(OC)c1O` is reported as 0.39 µM (MTT; 72 h).
The GI50 of `COc1ccccc1/C=C/C(=O)c1ccc(OC)c(S(N)(=O)=O)c1` is reported as 4 µM (SRB; 48 h).
For `O=C(/C=C/C=C/c1ccc2c(c1)OCO2)N1CCCCC1`, the IC50 was 83.7 µM (SRB).
`CCCc1n(Cc2ccc3ccccc3n2)cc[n+]1Cc1ccc2ccccc2n1` gave a TGI of 34.8 µM (SRB).
With `O=C1NC(=NCc2cccs2)S/C1=C\c1ccc2ncccc2c1` the IC50 was over 10 µM.
The inhibition of `COc1ccc(C(=O)/C=C/c2cc3c(cc2Br)OCO3)cc1S(N)(=O)=O` is reported as 87% (SRB; 10 µM).
`O=c1[nH]cc(S(=O)(=O)Nc2cccc(-c3nnc(-c4cccc(Cl)c4)o3)c2)c(=O)[nH]1` gave an IC50 of 7.7 µM (MTT; 24 h).
For `S=C([S][Au-][P+](CCCCCC[P+]([Au-][S]C(=S)n1cccn1)(c1ccccc1)c1ccccc1)(c1ccccc1)c1ccccc1)n1cccn1`, the GI50 was 6.63 µM (SRB).
